Calls of active or inactive are those of the source. The calls are words filed in the database; no cut-off is given here.
Columns and labels:
Homo sapiens [1] = species: Homo sapiens; test: Activation of LPS-induced NF-kappaB activity in human THP1-Blue-NF-kappaB cells assessed as increase in SEAP reporter activity at 5 uM incubated for 20 hrs by quanti-blue SEAP assay relative to control
Procedure, shortened: (§1)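 THP1-Blue NF-κB cells, 10^5/well, in RPMI with 10% FBS, pen/strep and Normocin. Compound (5 μM single point or graded concentrations, 0.05% DMSO) is added together with LPS; methods give final LPS 10 μg/mL, table footnote gives 10 ng/mL. Supernatant SEAP is read after 20 h by QuantiBlue colorimetry at 630 nm.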

Homo sapiens [2] = species: Homo sapiens; test: Activation of IFNalpha signalling in human ISRE-bla-THP1 cells assessed as increase in type-1 IFN-alpha induced ISRE activity at 5 uM preincubated for 16 hrs followed by CCF4-AM substrate addition and measured after 3 hrs by FRET based assay relative to control; assay type: cell-based
Procedure, shortened: (§2)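 ISRE-bla THP-1 cells, 5×10^4/well, in RPMI with 10% dialyzed FBS, 0.1 mM non-essential amino acids, 1 mM pyruvate and pen/strep. Cells are co-treated with IFN-α (final 100 U/mL) and compound: 5 μM single point or graded concentrations, 0.05% DMSO. After 16 h, CCF4-AM is added for 3 h at RT in the dark.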

[3] = Activation of LPS-induced NF-kappaB activity in human THP1-Blue-NF-kappaB cells assessed as increase in SEAP reporter activity incubated for 20 hrs by quanti-blue SEAP assay; procedure, shortened: as §1
[4] = Activation of IFNalpha signalling in human ISRE-bla THP1 cells assessed as increase in type-1 IFN-alpha induced ISRE activity preincubated for 16 hrs followed by CCF4-AM substrate addition and measured after 3 hrs by FRET based assay; assay type: cell-based; details: THP-1; procedure, shortened: as §2
THP-1 = test: Cytotoxicity against human THP1 cells assessed as reduction in cell viability at 5 uM incubated for 18 hrs by MTT assay relative to control; details: thp-1, 18 h
[5] = Stability of the compound in DMSO; assay type: physicochemical
[6] = Prodrug conversion in RPMI assay medium supplemented with 10% dialyzed FBS, 100 U/ml penicillin and 100 ug/ml streptomycin assessed as N-(4-chloro-2,5-dimethoxyphenyl)-4-ethoxybenzene-sulfonamide release; assay type: ADME; details: cattle
Mus musculus = species: Mus musculus; test: Co-adjuvanticity in ovalbumin immunized C57BL/6 mouse assessed as increase in OVA-specific IgG titers in blood at 100 nmol co-immunized with adjuvant MPLA and ovalbumin antigen on day 0 and 21 and measured on day 21 by ELISA; assay type: functional, organism-based
Procedure, shortened: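 C57BL/6 mice, 7–9 weeks old, n=8/group, immunized on days 0 and 21 with ovalbumin (20 μg/animal), MPLA (10 μg/animal) and compound (100 nmol/animal). Bled on day 21; OVA-specific IgG titers measured by ELISA.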

[7] = Systemic toxicity in ovalbumin immunized C57BL/6 mouse assessed as behavioural changes at 50 nmol co-immunized with adjuvant MPLA and ovalbumin antigen on day 0 and 21; details: in vivo
Procedure, shortened: (§3)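 C57BL/6 mice, 7–9 weeks old, n=8/group, immunized intramuscularly (gastrocnemius) on days 0 and 21 with ovalbumin (20 μg/animal), MPLA (10 ng/animal) and compound (50 nmol/animal). Systemic toxicity monitored as behaviour change and weight loss.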

[8] = Systemic toxicity in ovalbumin immunized C57BL/6 mouse assessed as body weight loss at 50 nmol co-immunized with adjuvant MPLA and ovalbumin antigen on day 0 and 21; details: in vivo; procedure, shortened: as §3

Row | Activity (Homo sapiens [1]) | Structure (SMILES) | Activity (Homo sapiens [2]) | Activity (THP-1) | also measured
1 | 182% | C#CCCCN(c1cc(OC)c(Cl)cc1OC)S(=O)(=O)c1ccc(OCC)cc1 | 184% | 70.7% | –
2 | 219% | CCOc1ccc(S(=O)(=O)N(CCCO)c2cc(OC)c(Cl)cc2OC)cc1 | 178% | 68.5% | –
3 | 217% | C#CCN(c1cc(OC)c(N=[N+]=[N-])cc1OC)S(=O)(=O)c1ccc(OCC)cc1 | 182% | 73.4% | –
4 | 175% | CCOc1ccc(S(=O)(=O)N(CC(C)C)c2cc(OC)c(Cl)cc2OC)cc1 | 193% | 76.7% | –
5 | 189% | CCOc1ccc(S(=O)(=O)N(CCCN)c2cc(OC)c(Cl)cc2OC)cc1.Cl | 182% | 71% | EC50 [3]: 3.32 µM; EC50 [4]: 3.04 µM
6 | 230% | CCOc1ccc(S(=O)(=O)N(CCCC(=O)O)c2cc(OC)c(Cl)cc2OC)cc1 | 151% | 73.4% | –
7 | 192% | CCCCN(c1cc(OC)c(Cl)cc1OC)S(=O)(=O)c1ccc(OCC)cc1 | 156% | 77.7% | –
8 | 107% | C#CCOCCOCCOCCN(c1cc(OC)c(Cl)cc1OC)S(=O)(=O)c1ccc(OCC)cc1 | 130% | 73.7% | –
9 | 184% | CCOc1ccc(S(=O)(=O)N(C(C)=O)c2cc(OC)c(Cl)cc2OC)cc1 | 244% | 72% | Stability [5]: Stable; Drug metabolism [6]: Metabolite_Detected
10 | 199% | CCOC(=O)CCCN(c1cc(OC)c(Cl)cc1OC)S(=O)(=O)c1ccc(OCC)cc1 | 199% | 80.1% | –
11 | 200% | CCOc1ccc(S(=O)(=O)Nc2cc(OC)c(Cl)cc2OC)cc1 | 200% | 73.5% | EC50 [3]: 0.6 µM; EC50 [4]: 0.66 µM; Activity (Mus musculus): Active; Activity [7]: Non-Toxic; Activity [8]: Non-Toxic
12 | 138% | CCOc1ccc(S(=O)(=O)N(CCCN)c2cc(OC)c(N=[N+]=[N-])cc2OC)cc1.Cl | 117% | 68.9% | –
13 | 97% | CCCCCCCCCCCCN(c1cc(OC)c(Cl)cc1OC)S(=O)(=O)c1ccc(OCC)cc1 | 100% | 93% | –
14 | 235% | CCOc1ccc(S(=O)(=O)N(C)c2cc(OC)c(Cl)cc2OC)cc1 | 215% | 74.5% | EC50 [3]: 0.69 µM; EC50 [4]: 0.84 µM; Activity (Mus musculus): Active; Activity [7]: Non-Toxic; Activity [8]: Non-Toxic
15 | 232% | C#CCN(c1cc(OC)c(Cl)cc1OC)S(=O)(=O)c1ccc(OCC)cc1 | 213% | 72% | –
16 | 206% | CCNC(=O)CCCN(c1cc(OC)c(Cl)cc1OC)S(=O)(=O)c1ccc(OCC)cc1 | 137% | 78.2% | –

The remaining lines, values behind:

Row | Structure (SMILES) | Activity (Homo sapiens [1]) | Activity (Homo sapiens [2]) | Activity (THP-1) | also measured
17 | COc1ccc(S(=O)(=O)Nc2cc(OC)c(Cl)cc2OC)cc1 | 226% | 219% | 69.6% | EC50 [3]: 1.85 µM; EC50 [4]: 1.4 µM
18 | CCOc1ccc(S(=O)(=O)Nc2cc(OC)ccc2OC)cc1 | 116% | 96% | 73.1% | –
19 | CCCOc1ccc(S(=O)(=O)Nc2cc(OC)c(Cl)cc2OC)cc1 | 149% | 125% | 71.3% | –
20 | COc1cc(NS(=O)(=O)c2ccc([N+](=O)[O-])cc2)c(OC)cc1Cl | 101% | 103% | 97.4% | –
21 | CCOC(=O)c1ccc(S(=O)(=O)Nc2cc(OC)c(Cl)cc2OC)cc1 | 189% | 169% | 70.8% | –
22 | COC(=O)c1ccc(S(=O)(=O)Nc2cc(OC)c(Cl)cc2OC)cc1 | 191% | 202% | 74.4% | –
23 | CNC(=O)c1ccc(S(=O)(=O)Nc2cc(OC)c(Cl)cc2OC)cc1 | 103% | 105% | 77% | –
24 | CCCc1ccc(S(=O)(=O)Nc2cc(OC)c(Cl)cc2OC)cc1 | 102% | 103% | 85.7% | –
25 | COc1cc(NS(=O)(=O)c2ccc(N)cc2)c(OC)cc1Cl | 101% | 103% | 96% | –
26 | COc1cc(NS(=O)(=O)c2ccc(O)cc2)c(OC)cc1Cl | 98% | 104% | 85.2% | –
27 | COc1cc(NS(=O)(=O)c2ccc(C(=O)O)cc2)c(OC)cc1Cl | 89% | 104% | 98.2% | –
28 | CCOc1ccc(S(=O)(=O)N(CCCNC(=O)CCCC[C@H]2SC[C@H]3NC(=O)N[C@H]32)c2cc(OC)c(N=[N+]=[N-])cc2OC)cc1 | 162% | 140% | 73.8% | –
29 | CCOc1ccc(S(=O)(=O)Nc2cc(OC)c([N+](=O)[O-])cc2OC)cc1 | 133% | 110% | 79.2% | –
30 | COc1cc(NS(=O)(=O)c2ccc(CN)cc2)c(OC)cc1Cl | 103% | 111% | 97% | –
31 | COc1cc(NS(=O)(=O)c2ccccc2OC)c(OC)cc1Cl | 96% | 101% | 92.1% | –
32 | COc1cccc(S(=O)(=O)Nc2cc(OC)c(Cl)cc2OC)c1 | 116% | 104% | 79.6% | –
33 | CCOc1ccc(S(=O)(=O)Nc2ccc(Cl)cc2OC)cc1 | 141% | 109% | 78.3% | –
34 | COc1cc(NS(=O)(=O)c2ccc(CNC(=O)OC(C)(C)C)cc2)c(OC)cc1Cl | 100% | 101% | 109.2% | –
35 | CCOc1ccc(S(=O)(=O)Nc2cc(OC)c(Cl)c(OC)c2)cc1 | 179% | 218% | 71.4% | –
